Data set [1] in a line: Toxicity in human HK2 cells assessed as induction of accidental necrosis at 20 uM after 24 hrs by propidium iodide staining. The data set is classed as cell-based. Particulars: hk-2, 24 h. The essentials: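 Normal human kidney HK-2 cells exposed to compound at 20 μM for 24 h. Accidental necrotic cells identified by propidium iodide staining and expressed as percentage.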

In data set [2] the test system is NCI-H23. Kind of data set: Induction of ROS generation in human H23 cells assessed as cell viability at 20 uM after 24 hrs by MTT assay in presence of N-acetylcysteine. (Tetrazolium assays rely on reduction of a dye to a coloured formazan, in cell work by metabolically active cells.)
Data set [3] relates to NCI-H23. Kind of data set: Cytotoxicity against human H23 cells assessed as cell viability after 24 hrs by MTT assay. The data set is classed as functional, cell-based. The method, boiled down: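 H23 cells (1.5 × 10^5 cells/mL) grown 24 h at 37 °C in RPMI 1640, then exposed to 0−20 μM compound for 24 h at 37 °C. MTT (500 μg/mL) added for 4 h, formazan dissolved in DMSO, absorbance read at 570 nm. Viability expressed as percent of untreated control; at least three replicate cultures.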

Data set [4] relates to NCI-H23. Kind of data set: Induction of ROS generation in human H23 cells assessed as apoptotic cells at 20 uM after 24 hrs by Hoechst 33342/propidium iodide staining-based fluorescence microscopy in presence of N-acetylcysteine. The data set is classed as functional, cell-based. The essentials: (§1)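 Cells plated 24 h, then incubated 1 h at 37 °C with or without 1 mM NAC before 20 μM compound for 24 h. Staining used 10 μM Hoechst 33342 plus 10 μM PI for 30 min at 37 °C. Condensed or fragmented nuclei were scored as apoptotic and PI-stained nuclei as accidental necrotic, by fluorescence microscopy.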

A short description of data set [5]: Induction of intracellular superoxide anion generation in human H23 cells at 20 uM after 6 hrs by DCFH2-DA staining based fluorescence assay in presence of dihydroethidium relative to control. The data set is classed as cell-based. Conditions: nci-h23, 6 h. The method, boiled down:
(§2)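 Seeded cells loaded 30 min at 4 °C with 10 μM probe in PBS: HPF for hydroxyl radical, DHE for superoxide. Then 20 μM compound was added for 0−6 h at 37 °C. Plate fluorescence read at ex 490/515 nm (HPF) and ex 488/610 nm (DHE). Triplicate samples.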

Data set [6] has as its system NCI-H23. Kind of data set: Induction of apoptosis in human H23 cells assessed as accumulation of sub-G0 fraction after 24 hrs by propidium iodide staining-based flow cytometry. The data set is classed as functional, cell-based. The essentials:
(§3)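 Attached cells exposed 24 h to 0−20 μM were collected into 3% FBS/PBS and fixed in absolute ethanol at −20 °C for 24 h. They were stained 40 min at 37 °C in PI buffer containing RNase A and Triton X-100. Sub-G0 fraction was taken from the flow cytometry DNA histogram. The same cells were stained with trypan blue and counted on an automated counter, with membrane-damaged cells scored as necrotic.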

Data set [7] concerns NCI-H23. Kind of data set: Induction of intracellular hydroxyl radical generation in human H23 cells at 20 uM after 6 hrs by DCFH2-DA staining based fluorescence assay in presence of HPF. The data set is classed as functional, cell-based. The method, boiled down: as §2
Data set [8] has as its system NCI-H23. Kind of data set: Induction of intracellular ROS generation in human H23 cells at 20 uM after 6 hrs by DCFH2-DA staining based fluorescence assay in presence of N-acetylcysteine. The data set is classed as functional, cell-based. The essentials:
(§4)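 Seeded cells (24 h) loaded 30 min at 4 °C with 10 μM DCFH2-DA in PBS, with or without 1 mM scavenger (NAC, or sodium pyruvate for H2O2). Then 20 μM compound was added and cells incubated 0−6 h at 37 °C. Fluorescence read at ex 480 nm / 530 nm band-pass. Triplicate samples.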

Data set [9] can be described thus: Induction of ROS generation in human H23 cells assessed as accidental necrotic cells at 20 uM after 24 hrs by Hoechst 33342/propidium iodide staining-based fluorescence microscopy in presence of N-acetylcysteine. The data set is classed as cell-based. Conditions: nci-h23, 24 h. The essentials:
as §1

Data set [10] relates to NCI-H23. Kind of data set: Induction of intracellular ROS generation in human H23 cells at 20 uM after 6 hrs by DCFH2-DA staining based fluorescence assay. The data set is classed as functional, cell-based. The method, boiled down: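 H23 cells seeded 24 h at 37 °C, medium removed, then loaded with DCFH2-DA (10 μM final) in PBS for 30 min at 4 °C. Compound added at 20 μM and incubated 6 h at 37 °C. Fluorescence read on a microplate reader (excitation 480 nm, 530 nm band-pass). Triplicate samples, means ± SD.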

The nature of data set [11]: Induction of accidental necrosis in human H23 cells assessed as loss of membrane integrity at 5 to 20 uM after 24 hrs by trypan blue exclusion assay. The data set is classed as cell-based. Particulars: nci-h23, 24 h. The method, boiled down: as §3
Data set [12] concerns NCI-H23. Kind of data set: Induction of apoptosis in human H23 cells at 1 to 20 uM after 24 hrs by Hoechst 33342/propidium iodide staining-based fluorescence microscopy. The data set is classed as functional. The essentials: (§5)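 H23 cells exposed to compound (0–20 μM range) for 24 h at 37 °C, then co-stained 30 min at 37 °C with 10 μM Hoechst 33342 and 10 μM PI. Scored by fluorescence microscopy: condensed or fragmented nuclei counted as apoptotic, PI-positive membrane-damaged cells counted as accidental necrotic. Results given as percentages; means ± SD of three independent experiments.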

Data set [13] can be described thus: Toxicity in human H23 cells assessed as induction of accidental necrosis at 1 to 20 uM after 24 hrs by Hoechst 33342/propidium iodide staining-based fluorescence microscopy. Conditions: nci-h23, 24 h. The data set is classed as cell-based. The method, boiled down: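 H23 cells exposed to 0−20 μM compound for 24 h at 37 °C, then stained 30 min at 37 °C with 10 μM Hoechst 33342 and 10 μM PI. PI-stained, membrane-damaged cells were scored as accidental necrotic under a fluorescence microscope.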

Data set [14] concerns NCI-H23. Kind of data set: Induction of intracellular H2O2 generation in human H23 cells at 20 uM after 6 hrs by DCFH2-DA staining based fluorescence assay in presence of sodium pyruvate. The data set is classed as functional, cell-based. The essentials: as §4
Data set [15] concerns NCI-H23. Kind of data set: Cytotoxicity against human H23 cells assessed as cell viability at 20 uM after 24 hrs by MTT assay. The data set is classed as functional, cell-based. The method, boiled down:
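H23 non-small-cell lung cancer cells (RPMI 1640, 5% FBS, 2 mM L-glutamine) plated at 1.5 × 10^5 cells/mL, grown 24 h at 37 °C, then exposed to compound 24 h at 37 °C. MTT 500 μg/mL added for 4 h; formazan dissolved in DMSO, absorbance read at 570 nm. Viability given as percent of untreated control; at least three replicate cultures.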

Data set [16] has as its system NCI-H23. Kind of data set: Induction of apoptosis in human H23 cells at 20 uM after 24 hrs by Hoechst 33342/propidium iodide staining-based fluorescence microscopy. The data set is classed as functional, cell-based. The essentials: as §5
Data set [17] is described as follows: Toxicity in human H23 cells assessed as induction of accidental necrosis at 20 uM after 24 hrs by Hoechst 33342/propidium iodide staining-based fluorescence microscopy. The data set is classed as cell-based. Particulars: nci-h23, 24 h. The essentials: as §5

The source of these data is ChEMBL document CHEMBL2406950, “Replacement of a quinone by a 5-O-acetylhydroquinone abolishes the accidental necrosis inducing effect while preserving the apoptosis-inducing effect of renieramycin M on lung cancer cells” (J Nat Prod, 2013).

Active and inactive are the calls of the source. No cut-off for these calls is given here.

On to `C/C=C(/C)C(=O)OC[C@H]1C2=C(C[C@H]3[C@H]4C5=C(C[C@@H]([C@H](C#N)N13)N4C)C(=O)C(C)=C(OC)C5=O)C(=O)C(C)=C(OC)C2=O` [RENIERAMYCIN M], for which the Activity in data set [1] is 60%; in data set [3] it was “Dose-dependent effect”; in data set [5], “Toxic”; in data set [6], “Dose-dependent effect”; in data set [9] it was “Non-toxic”; in data set [11], 10%. Also, the Activity in data set [12] was 51%; in [13] it was 2.5%. For the same compound, the result in data set [2], in data set [7], in data set [8] and in [14] was inactive. The result in data set [4] and in [10] was Active.

Turning to `C/C=C(/C)C(=O)OC[C@H]1c2c(c(OC(C)=O)c(C)c(OC)c2OC(C)=O)C[C@H]2[C@H]3c4c(c(OC(C)=O)c(C)c(OC)c4OC(C)=O)C[C@@H]([C@H](C#N)N12)N3C`, the Activity entry in [1] and in data set [17] was “Non-toxic” throughout. In addition, the outcome in data set [15] was Active. Besides, the outcome in data set [16] and in [10] was inactive.

As to `C/C=C(/C)C(=O)OC[C@H]1c2c(O)c(OC)c(C)c(OC(C)=O)c2C[C@H]2[C@H]3C4=C(C[C@@H]([C@H](C#N)N12)N3C)C(=O)C(C)=C(OC)C4=O`, the Activity result in data set [1] is “Non-toxic”; in data set [3], “Dose-dependent effect”; in [5], “Non-toxic”; in data set [6] it was “Dose-dependent effect”; in [11], 1%; in data set [12] it was 46%. The outcome in data set [2], in data set [4] and in data set [10] was Active. Moreover, the result in [7], in [8] and in [14] was inactive.
